Test results reported in paper PMC11696060 (Nature Communications, 2025).

Tests used:
[1] = test system: wild-type Arabidopsis seeds; assay type: in vivo, Arabidopsis thaliana; details: after high temperature, 1 µM KAR2
Outline: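 Sterilized, stratified Columbia seeds (~30 per well) sown on 0.2% phytoagar containing 1 µM KAR₂ and a concentration series of test compound. Incubated at 30 °C under continuous white light (20 μmol m⁻² s⁻¹) 48 h, then 22 °C for 48 h. Germination % = germinated/total seeds per well; 6 biological replicates, means ± SE; one-way ANOVA with Tukey's HSD.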

[2] = test system: wild-type Arabidopsis seedlings; test: Hypocotyl elongation assay, wild-type Arabidopsis co-treated with KAR2; assay type: in vivo, Arabidopsis thaliana; details: 0.3 µM KAR2

## O=C(N1CCc2ccccc21)n1ccnn1 [KK094]
[1]
  Concentration inhibiting the recovery of seed germination by KAR2: 100 µM
[2]
  Concentration at which KAR2-suppressed hypocotyl length is restored: 0.3 µM
